High-throughput results: PubChem, several laboratories
Sampled rows, rich in hits. Any-hit rate of the full collection: about 9.2%.
L major viab: Leishmania major promastigote growth inhibition; inhibition, % at 10 µM; Leishmania major promastigotes, resazurin fluorescence viability; AID 1063; 9% of 200,000 active; in the data active = inhibition above about 50%;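 note: promastigotes grown with compound for 44 hours at 28 °C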
PTEN del growth: growth suppressors of cells with PTEN tumor suppressor deletion | 1.2% of 140,000 active | HCT116 PTEN-null viability, CellTiter-Glo, 60 h; active compounds read low | AID 827 | viability, % at 10 µM;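 active = viability at or below a set limit, 4 SD under the median of all tested compounds, cut at about 3.7% in these data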;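 note: PTEN knockout HCT116 line with beta catenin targeted HCT116 as companion control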
HCT116 bCat-KO: beta-catenin-lacking colon tumor cell growth suppression; AID 818; HCT116 beta-catenin knockout viability, CellTiter-Glo, 60 h; active compounds read low; 1.5% of 140,000 active; viability, % at 10 µM;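 active = viability at or under a set limit, the compound median less 4 SD, cut at about 6% in these data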
Autophagy HCS: alters autophagy in cells; MEF GFP-LC3 puncta imaging; test concentration mostly 10 µM; calls only at 10 µM (by protocol); 0.98% of 190,000 active; AID 463193;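 active = percentage of spot-positive cells more than 3 SD above its plate mean, without a fluorescence outlier flag or 80% toxicity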
Dynein transport: dynein cargo transport inhibition; 3617.4 mouse cells, GR-EGFP nuclear translocation imaging; test concentration mostly 20 µM; stimulated with dexamethasone, 1 µM; active compounds read low; z-score, hits read low; 0.47% of 220,000 active;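 active = plate z-score of nuclear minus cytoplasmic receptor signal below a set negative limit, without overly bright fluorescence or cell loss, cut at about -3.5 in these data, passing the limit was not always enough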;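 note: z-score of nuclear minus cytoplasmic ring GR-EGFP intensity difference per well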
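Buffer or medium: tet-free, stripped-serum medium; reagent: dexamethasone at 1.0 µM final, 30 min; incubation: 48 h induction, 1 h compound, 30 min dex at 37 °C; measured by: formaldehyde fixation, Hoechst nuclear stain, 10x automated fluorescence imaging; read-out: nuclear-to-cytoplasmic GR-EGFP distribution per well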
A number is an active result; - = inactive; . = not tested or not shown; + = active, no number.

SMILES | L major viab | PTEN del growth | HCT116 bCat-KO | Autophagy HCS | Dynein transport
Fc1ccc(COc2ccccc2CNCc2ccncc2)cc1 | 98 | - | - | - | -
COc1cc(NC(=O)NCc2ccncc2)cc(OC)c1OC | - | - | - | - | -
O=C(CNS(=O)(=O)c1ccccc1)NNC(=O)C(Cl)Cl | - | . | . | - | -
CCn1nc(C(=O)OCC(=O)N2CC(=O)Nc3ccccc32)c2ccccc2c1=O | - | . | . | - | -
Cn1c(C(=O)NCCN2CCCCCC2)cc2c(=O)n(C)c3ccccc3c21 | 69.7 | - | - | - | -
C=CCn1c(-c2ccc(S(=O)(=O)N3CCOCC3)cc2)csc1=Nc1ccccc1 | - | - | - | - | -
COc1cc(N2CCCC2)c(OC)cc1/C=c1/sc2nc3ccccc3n2c1=O | - | - | - | + | -
CCn1c(SCC(=O)N/N=C/c2ccc(OC)c(OC)c2)nc2ccccc21 | 97 | - | - | - | -
CC(C)CCN(C)C1CCN(S(=O)(=O)c2ccc(F)cc2)CC1 | 95 | - | - | . | -
CNCc1ccccc1OCC(=O)Nc1ccccc1 | - | - | - | - | -
Cc1cc(C)c(C(=O)/C=C/c2ccc(C(C)C)cc2)c(=O)[nH]1 | 84 | - | - | - | -
Cc1cccc(NC(=S)N2CCn3cccc3C2c2cccnc2)c1 (stereo not drawn) | 88.7 | - | - | - | -
COc1ccc(C2C(C#N)=C(N)N3C(=C2C#N)Sc2ccccc23)cc1 (stereo not drawn) | - | - | - | + | -
COc1ccc(Cl)cc1Nc1nc(-c2sc(NC(=O)C(C)(C)C)nc2C)cs1 | 96 | - | - | - | -
Cc1ccc(OCC(=O)N/N=C/c2ccc([N+](=O)[O-])o2)cc1 | 100.0 | - | - | - | -
O=S(=O)(c1ccc(Cl)cc1)n1nnc2ccccc21 | - | - | - | - | -
CCOc1ccc(C(CCc2ccccc2)NC(=O)c2ccccc2)cc1OCC (stereo not drawn) | - | - | - | - | -
O=C(COc1ccccc1)NCC1CCCO1 (stereo not drawn) | - | - | - | - | -
Cn1c(SCC(O)c2ccccc2)nnc1-c1ccc2ccccc2c1 (stereo not drawn) | . | . | . | . | -
COc1cc(Cn2c(-c3nonc3N)nc3ccccc32)ccc1C | - | - | - | + | -
Cc1ccccc1NC(=S)N1CCN(Cc2ccccc2)CC1 | - | - | - | - | -
CCN1CCN(C(=S)NCc2ccc(C)cc2)CC1 | 83 | - | - | - | -
CC(C)(C)c1ccccc1NC(=O)c1c(O)c2cccc3c2n(c1=O)CC3 | - | . | . | - | -
Cc1nn(-c2ccccc2)c(N2CCCC2)c1/C=N/O | 72.3 | - | - | - | -
COc1cc(CNCCCO)ccc1OCC(=O)NC(C)(C)C | - | . | . | - | -
SMILES | L major viab | PTEN del growth | HCT116 bCat-KO | Autophagy HCS | Dynein transport
CCSc1nnc(NC(=O)C2CC2c2ccccc2)s1 (stereo not drawn) | 82 | - | - | - | -
C=CCn1c(=O)/c(=C/c2ccc(F)cc2)s/c1=C(\C#N)c1nnc2n1CCCCC2 | 61.1 | - | - | - | -
Cc1ccc(CNCC(O)(c2ccccc2)c2ccc(Cl)cc2)cc1 (stereo not drawn) | - | . | . | + | -
CCOc1ccc(N=C2NC(=O)S/C2=C\c2ccc(OC)cc2)cc1 | - | - | - | + | -
CCCc1cc(=O)[nH]c(SC(CC)C(=O)Nc2ccccc2C#N)n1 (stereo not drawn) | - | - | - | - | -
COc1ccc(OC)c(NC(=O)CCN2CCN(c3ccccc3F)CC2)c1 | - | - | - | - | -
COc1ccc2c(c1)Cc1sc(NC(=O)c3cccnc3)nc1-2 | 55.0 | . | . | - | -
O=C(Nc1nnc(-c2ccccn2)o1)c1cccc(Cl)c1 | 51.1 | . | . | - | -
CC(=O)c1cc(N2CCC(C(=O)O)CC2)ccc1[N+](=O)[O-] | - | . | . | - | -
Cc1ccc(-n2cc(CN3CCN(C(=O)c4ncn[nH]4)CC3)c(-c3ccc(F)cc3)n2)cc1 | . | . | . | . | -
COc1cc2c(cc1OC)-c1nc3ccccc3c(=O)n1C(C)(C)C2 | - | - | - | - | -
CC(OCC(O)CN(C)Cc1nc2ccccc2c(=O)[nH]1)c1ccc(Cl)cc1 (stereo not drawn) | - | . | . | - | -
CC(C)CC(NC(=O)C(CO)NC(=O)C1CCC(=O)N1)C(N)=O (stereo not drawn) | - | . | . | - | -
Cc1ccc(C(=O)/C=C/c2cn(CC(O)CN3CCOCC3)c3ccccc23)cc1 (stereo not drawn) | 53 | - | - | - | -
COc1ccc(N2CCN(C(c3ccccc3)c3nnnn3Cc3ccc(F)cc3)CC2)cc1 (stereo not drawn) | 66 | - | - | - | -
CCOc1ccccc1Nc1nnc(SCC(=O)NC(=O)c2cccn2C)s1 | 55.7 | - | - | - | -
C#CCOCCOCCOCCNc1nc(N2CCN(C(=O)[C@H](CCCCN)n3cc(C(N)COC(=O)C(F)(F)F)nn3)CC2)nc(N2CCN(C(=O)[C@H](CCCCN)n3cc(C(N)CC(C)C)nn3)CC2)n1 (stereo partly drawn) | . | . | . | . | -
Cc1cc(C)cc(OCC(=O)OCC(=O)Nc2c(C)n(C)n(-c3ccccc3)c2=O)c1 | - | . | . | - | -
C/C(=N\Nc1ccc([N+](=O)[O-])cc1)c1ccc(O)cc1 | - | . | . | - | -
CCOC(=O)/C(C#N)=C\c1ccc(OCC(=O)Nc2ccc(C)cc2C)c(OC)c1 | - | - | - | - | -
CCCC(=O)C1=C(N2CCCCC2)CC(C)(C)C(C(=O)OC)C1=O (stereo not drawn) | - | . | . | - | -
Cc1ccc(Nc2nc(CSc3nnc(-c4ccccc4)n3C)cs2)cc1 | 95.3 | - | - | - | -
CCC(C)C(NC(=O)c1ccc(Cl)cc1Cl)C(=O)O (stereo not drawn) | - | - | - | - | -
Cc1ccccc1CN(C)CCc1ccccn1 | - | . | . | - | -
CN(C)CC(C)(C)NS(=O)(=O)c1ccc(Cl)cc1 | - | - | - | - | -
SMILES | L major viab | PTEN del growth | HCT116 bCat-KO | Autophagy HCS | Dynein transport
CC(C)NCCCCOc1cccc(Br)c1 | 99.4 | - | - | - | -
CCOC(=O)C1=C(N)Oc2cc(O)ccc2C1c1cccnc1 (stereo not drawn) | 92 | - | - | - | -
CC1(C)CC2(CCO1)OC(=O)CC2C(=O)Nc1ccc(Cl)cc1[N+](=O)[O-] (stereo not drawn) | . | . | . | . | -
CCCCCCCCCCCCOC(=O)C[N+](C)(C)C | . | . | . | . | -
Cc1cc(C)c2cc3c(N)c(C(=O)Nc4c(C)[nH]c(=O)[nH]c4=O)sc3nc2c1 | - | - | - | + | -
COc1cccc(/C=C2/CN(C)CC3=C2OC(N)=C(C#N)C3c2cccc(OC)c2)c1 (stereo not drawn) | 52.8 | - | - | - | -
COc1cc2[nH]c(=O)n(CCC(=O)N3CCN(c4cc(Cl)ccc4C)CC3)c(=O)c2cc1OC | - | 1.9 | 2.1 | - | -
CCC(=O)N1CCc2cc(S(=O)(=O)NC(CC(C)C)C(=O)N3CCc4ccccc43)ccc21 (stereo not drawn) | 100.1 | - | - | - | -
CCc1ccc(NC(=O)c2cnc(N3CCN(c4ccccn4)CC3)c3ccccc23)cc1 | 82.1 | . | . | - | -
CCOC(=O)Cc1csc(NC(=O)c2cc3c(s2)CCCC3)n1 | 91 | - | - | - | -
O=C(COc1ccc([N+](=O)[O-])cc1Cl)NCCc1ccccc1 | - | - | - | - | -
